Reference: publication PMC7841779 (ACS Omega, 2021)

Columns and labels:
LHRH receptor = biological target: T1, LHRH receptor (Homo sapiens, UniProt P30968); experiment: LHRH receptor competition assay of 99mTc conjugate, MDA-MB-231; assay type: cell-based; details: MDA-MB-231 cells, cotreatment with 100 μg LHRH, 1 μCi, 37 °C, γ counter; n = 3
T1 sequence (P30968 1-328): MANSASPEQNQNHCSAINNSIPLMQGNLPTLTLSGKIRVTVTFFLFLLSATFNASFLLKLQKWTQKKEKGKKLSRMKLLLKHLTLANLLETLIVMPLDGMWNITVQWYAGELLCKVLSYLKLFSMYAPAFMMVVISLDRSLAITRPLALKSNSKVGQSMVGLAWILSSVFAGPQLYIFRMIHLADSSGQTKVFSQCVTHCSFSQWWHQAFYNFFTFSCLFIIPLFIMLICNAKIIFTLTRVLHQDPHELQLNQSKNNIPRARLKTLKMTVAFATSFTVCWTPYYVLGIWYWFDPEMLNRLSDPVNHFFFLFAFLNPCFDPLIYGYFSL
In short: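 MDA-MB-231 cells were grown in DMEM with 5 mM L-glutamine, 1% penicillin/streptomycin and 10% FBS at 37 °C, 5% CO2. Cells were seeded at 2 × 10^5 per well and cultured 48 h. 1 μCi (0.037 MBq) of 99mTc-labelled conjugate was added together with 100 μg LHRH and incubated at 37 °C for 15, 30, 60 and 120 min (n = 3). Cells were washed 3× in PBS, trypsinised and γ-counted. Uptake is % of cell counts over total counts, reported as mean ± SEM.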

MDA-MB-231 cells = experiment: MTT cell viability assay, MDA-MB-231; assay type: cell-based, human; details: highest dose 100 μM, compared to unconjugated [Re(CO)3(H2O)3]+
4T1 cells = experiment: MTT cell viability assay, 4T1; assay type: cell-based, mouse; details: highest dose 100 μM, compared to unconjugated [Re(CO)3(H2O)3]+
In short: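 4T1 cells were kept in DMEM with 10% FBS and penicillin/streptomycin at 37 °C, 5% CO2, then seeded at 2000 cells/100 μL. Test compound or free [Re(CO)3(H2O)3]+ was applied at 0.1–100 μM for 24 h. Cells were washed 3× with PBS and grown 48 h in DMEM/10% FBS. MTT was added for 4 h, cells were solubilised with SDS, and absorbance was read at 595 nm.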

| cell uptake with LHRH cotreatment (competition) (LHRH receptor) | Substance | cytotoxicity at the highest dose (MDA-MB-231 cells) | cytotoxicity at the highest dose (4T1 cells) |
| --- | --- | --- | --- |
| decrease | ^99mTc-Acdien-LHRH: Acdien-LHRH radiolabeled with [99mTc(CO)3]+ from Isolink kit |  |  |
|  | Re-Acdien-LHRH: Acdien-LHRH reacted with equimolar [Re(CO)3(H2O)3]+; nonradioactive rhenium-LHRH conjugate | did not induce cytotoxicity |  |
|  | Re-Acdien-peg-LHRH: PEGylated Acdien-peg-LHRH chelated with [Re(CO)3(H2O)3]+ | did not induce cytotoxicity | did not induce cytotoxicity |
